According to ChEMBL document CHEMBL1275377, “Structure-based design, synthesis, and structure-activity relationship studies of HIV-1 protease inhibitors incorporating phenyloxazolidinones” (J Med Chem, 2010):

Tested on: Human immunodeficiency virus 1
Test: Antiviral activity against Human immunodeficiency virus 1 clade C isolated from HIV-AIDS patient
Assay type: functional, organism-based

Row | Compound | EC50
1 | CC(C)CN(C[C@@H](O)[C@H](Cc1ccccc1)NC(=O)[C@@H]1CN(c2ccccc2)C(=O)O1)S(=O)(=O)c1ccc2ncsc2c1 | 0.0409 µM
2 | CC(C)CN(C[C@@H](O)[C@H](Cc1ccccc1)NC(=O)[C@@H]1CN(c2cccc(C(F)(F)F)c2)C(=O)O1)S(=O)(=O)c1ccc2ncsc2c1 | 0.0325 µM
3 | CC(C)CN(C[C@@H](O)[C@H](Cc1ccccc1)NC(=O)[C@@H]1CN(c2cccc(OC(F)(F)F)c2)C(=O)O1)S(=O)(=O)c1ccc2ncsc2c1 | 0.0578 µM
4 | CC(=O)c1cccc(N2C[C@@H](C(=O)N[C@@H](Cc3ccccc3)[C@H](O)CN(CC(C)C)S(=O)(=O)c3ccc4ncsc4c3)OC2=O)c1 | 0.0101 µM
5 | COc1ccc(S(=O)(=O)N(CC(C)C)C[C@@H](O)[C@H](Cc2ccccc2)NC(=O)[C@@H]2CN(c3cccc(S(C)(=O)=O)c3)C(=O)O2)cc1 | 0.0096 µM
6 | CC(C)CN(C[C@@H](O)[C@H](Cc1ccccc1)NC(=O)[C@@H]1CN(c2cccc(S(C)(=O)=O)c2)C(=O)O1)S(=O)(=O)c1ccc2c(c1)OCO2 | 0.0076 µM

Tested on: Human immunodeficiency virus 1
Test: Antiviral activity against Human immunodeficiency virus 1 clade A isolated from HIV-AIDS patient
Assay type: functional, organism-based

Row | Compound | EC50
7 | CC(C)CN(C[C@@H](O)[C@H](Cc1ccccc1)NC(=O)[C@@H]1CN(c2ccccc2)C(=O)O1)S(=O)(=O)c1ccc2ncsc2c1 | 0.0298 µM
8 | CC(C)CN(C[C@@H](O)[C@H](Cc1ccccc1)NC(=O)[C@@H]1CN(c2cccc(C(F)(F)F)c2)C(=O)O1)S(=O)(=O)c1ccc2ncsc2c1 | 0.0161 µM
9 | CC(C)CN(C[C@@H](O)[C@H](Cc1ccccc1)NC(=O)[C@@H]1CN(c2cccc(OC(F)(F)F)c2)C(=O)O1)S(=O)(=O)c1ccc2ncsc2c1 | 0.0325 µM
10 | CC(=O)c1cccc(N2C[C@@H](C(=O)N[C@@H](Cc3ccccc3)[C@H](O)CN(CC(C)C)S(=O)(=O)c3ccc4ncsc4c3)OC2=O)c1 | 0.0097 µM
11 | COc1ccc(S(=O)(=O)N(CC(C)C)C[C@@H](O)[C@H](Cc2ccccc2)NC(=O)[C@@H]2CN(c3cccc(S(C)(=O)=O)c3)C(=O)O2)cc1 | 0.0073 µM
12 | CC(C)CN(C[C@@H](O)[C@H](Cc1ccccc1)NC(=O)[C@@H]1CN(c2cccc(S(C)(=O)=O)c2)C(=O)O1)S(=O)(=O)c1ccc2c(c1)OCO2 | 0.0078 µM

Tested on: Human immunodeficiency virus 1
Test: Antiviral activity against multidrug resistant Human immunodeficiency virus 1 harboring protease M46I, I54V, V82A and L90M mutant
Assay type: functional, organism-based
Method in brief: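 Drug susceptibility assay run by an outside contract lab. Panel: patient-derived wild-type HIV-1 clades A, B and C; MDR1 carrying protease M46I, I54V, V82A, L90M; MDR control MDRC4; and an NL4-3-derived clade B wild-type control (CNDO). The PR/RT regions of these strains were sequenced and deposited.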

Row | Compound | EC50
13 | CC(C)CN(C[C@@H](O)[C@H](Cc1ccccc1)NC(=O)[C@@H]1CN(c2ccccc2)C(=O)O1)S(=O)(=O)c1ccc2ncsc2c1 | 0.113 µM
14 | CC(C)CN(C[C@@H](O)[C@H](Cc1ccccc1)NC(=O)[C@@H]1CN(c2cccc(C(F)(F)F)c2)C(=O)O1)S(=O)(=O)c1ccc2ncsc2c1 | 0.0576 µM
15 | CC(C)CN(C[C@@H](O)[C@H](Cc1ccccc1)NC(=O)[C@@H]1CN(c2cccc(OC(F)(F)F)c2)C(=O)O1)S(=O)(=O)c1ccc2ncsc2c1 | 0.104 µM
16 | CC(=O)c1cccc(N2C[C@@H](C(=O)N[C@@H](Cc3ccccc3)[C@H](O)CN(CC(C)C)S(=O)(=O)c3ccc4ncsc4c3)OC2=O)c1 | 0.0323 µM
17 | COc1ccc(S(=O)(=O)N(CC(C)C)C[C@@H](O)[C@H](Cc2ccccc2)NC(=O)[C@@H]2CN(c3cccc(S(C)(=O)=O)c3)C(=O)O2)cc1 | 0.0144 µM
18 | CC(C)CN(C[C@@H](O)[C@H](Cc1ccccc1)NC(=O)[C@@H]1CN(c2cccc(S(C)(=O)=O)c2)C(=O)O1)S(=O)(=O)c1ccc2c(c1)OCO2 | 0.0136 µM

Tested on: Human immunodeficiency virus 1
Test: Antiviral activity against Human immunodeficiency virus 1 clade B isolated from HIV-AIDS patient
Assay type: functional, organism-based

Row | Compound | EC50
19 | CC(C)CN(C[C@@H](O)[C@H](Cc1ccccc1)NC(=O)[C@@H]1CN(c2ccccc2)C(=O)O1)S(=O)(=O)c1ccc2ncsc2c1 | 0.0141 µM
20 | CC(C)CN(C[C@@H](O)[C@H](Cc1ccccc1)NC(=O)[C@@H]1CN(c2cccc(C(F)(F)F)c2)C(=O)O1)S(=O)(=O)c1ccc2ncsc2c1 | 0.0099 µM
21 | CC(C)CN(C[C@@H](O)[C@H](Cc1ccccc1)NC(=O)[C@@H]1CN(c2cccc(OC(F)(F)F)c2)C(=O)O1)S(=O)(=O)c1ccc2ncsc2c1 | 0.0127 µM
22 | CC(=O)c1cccc(N2C[C@@H](C(=O)N[C@@H](Cc3ccccc3)[C@H](O)CN(CC(C)C)S(=O)(=O)c3ccc4ncsc4c3)OC2=O)c1 | 0.0042 µM
23 | COc1ccc(S(=O)(=O)N(CC(C)C)C[C@@H](O)[C@H](Cc2ccccc2)NC(=O)[C@@H]2CN(c3cccc(S(C)(=O)=O)c3)C(=O)O2)cc1 | 0.0047 µM
24 | CC(C)CN(C[C@@H](O)[C@H](Cc1ccccc1)NC(=O)[C@@H]1CN(c2cccc(S(C)(=O)=O)c2)C(=O)O1)S(=O)(=O)c1ccc2c(c1)OCO2 | 0.0035 µM

Tested on: Human immunodeficiency virus 1
Test: Antiviral activity against wild type Human immunodeficiency virus 1
Assay type: functional, organism-based

Row | Compound | EC50
25 | CC(C)CN(C[C@@H](O)[C@H](Cc1ccccc1)NC(=O)[C@@H]1CN(c2ccccc2)C(=O)O1)S(=O)(=O)c1ccc2ncsc2c1 | 0.0215 µM
26 | CC(C)CN(C[C@@H](O)[C@H](Cc1ccccc1)NC(=O)[C@@H]1CN(c2cccc(C(F)(F)F)c2)C(=O)O1)S(=O)(=O)c1ccc2ncsc2c1 | 0.0135 µM
27 | CC(C)CN(C[C@@H](O)[C@H](Cc1ccccc1)NC(=O)[C@@H]1CN(c2cccc(OC(F)(F)F)c2)C(=O)O1)S(=O)(=O)c1ccc2ncsc2c1 | 0.0221 µM
28 | CC(=O)c1cccc(N2C[C@@H](C(=O)N[C@@H](Cc3ccccc3)[C@H](O)CN(CC(C)C)S(=O)(=O)c3ccc4ncsc4c3)OC2=O)c1 | 0.0065 µM
29 | COc1ccc(S(=O)(=O)N(CC(C)C)C[C@@H](O)[C@H](Cc2ccccc2)NC(=O)[C@@H]2CN(c3cccc(S(C)(=O)=O)c3)C(=O)O2)cc1 | 0.0055 µM
30 | CC(C)CN(C[C@@H](O)[C@H](Cc1ccccc1)NC(=O)[C@@H]1CN(c2cccc(S(C)(=O)=O)c2)C(=O)O1)S(=O)(=O)c1ccc2c(c1)OCO2 | 0.004 µM

Tested on: Human immunodeficiency virus 1
Test: Antiviral activity against multidrug resistant Human immunodeficiency virus 1 MDRC4
Assay type: functional, organism-based

Row | Compound | EC50
31 | CC(C)CN(C[C@@H](O)[C@H](Cc1ccccc1)NC(=O)[C@@H]1CN(c2ccccc2)C(=O)O1)S(=O)(=O)c1ccc2ncsc2c1 | 0.123 µM
32 | CC(C)CN(C[C@@H](O)[C@H](Cc1ccccc1)NC(=O)[C@@H]1CN(c2cccc(C(F)(F)F)c2)C(=O)O1)S(=O)(=O)c1ccc2ncsc2c1 | 0.0534 µM
33 | CC(C)CN(C[C@@H](O)[C@H](Cc1ccccc1)NC(=O)[C@@H]1CN(c2cccc(OC(F)(F)F)c2)C(=O)O1)S(=O)(=O)c1ccc2ncsc2c1 | 0.111 µM
34 | CC(=O)c1cccc(N2C[C@@H](C(=O)N[C@@H](Cc3ccccc3)[C@H](O)CN(CC(C)C)S(=O)(=O)c3ccc4ncsc4c3)OC2=O)c1 | 0.0347 µM
35 | COc1ccc(S(=O)(=O)N(CC(C)C)C[C@@H](O)[C@H](Cc2ccccc2)NC(=O)[C@@H]2CN(c3cccc(S(C)(=O)=O)c3)C(=O)O2)cc1 | 0.0186 µM
36 | CC(C)CN(C[C@@H](O)[C@H](Cc1ccccc1)NC(=O)[C@@H]1CN(c2cccc(S(C)(=O)=O)c2)C(=O)O1)S(=O)(=O)c1ccc2c(c1)OCO2 | 0.0121 µM
